From PubChem BioAssay
This is a sample that favours compounds with a hit; in the whole collection about 3.7% have one here.
procasp7 counter – procaspase-7 activators, primary screen, counter-screen for procaspase-3 activator project, biochemical, absorbance, HTS, human; Caspase-7 (Homo sapiens), P55210; recombinant procaspase-7, Ac-DEVD-pNA absorbance 405 nm; D23A/D198A/D206A triple mutant, cannot self-cleave; scale: DMSO 0, 5 µM enzyme 100; activation, % at 8.5 µM; hit rate 0.093% among 330,000; AID 463210, 2010;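 active = percent activation above the screen-wide mean plus 3 SD, cut at about 25% in these data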
Target sequence (P55210 whole entry D23A/D198A/D206A): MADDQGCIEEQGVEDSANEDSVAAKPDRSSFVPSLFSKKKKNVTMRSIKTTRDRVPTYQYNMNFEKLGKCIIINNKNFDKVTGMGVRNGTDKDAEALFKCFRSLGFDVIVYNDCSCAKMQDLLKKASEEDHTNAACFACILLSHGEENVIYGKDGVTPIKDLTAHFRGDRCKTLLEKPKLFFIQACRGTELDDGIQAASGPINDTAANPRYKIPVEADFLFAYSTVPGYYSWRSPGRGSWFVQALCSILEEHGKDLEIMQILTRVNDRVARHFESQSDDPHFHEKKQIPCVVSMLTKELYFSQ
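signal = Epi-absorbance of released pNA at 405 nm, two timepoints | assay system = Uncleavable procaspase-7 mutant enzyme | reagent = Ac-DEVD-pNA substrate, 400 µM as added | times = 1 h enzyme–compound preincubation and 2 h substrate reaction, both 25 °C | benchmarks = low DMSO alone, high DMSO plus 5 µM PC-7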
aDG glyco up – activators of alpha-DG glycosylation, primary screen, uHTS, Pro5-aDG cells, AlphaScreen. hit rate 0.22% among 360,000. activation, % at 10 µM. alpha-DG glycosylation AlphaScreen (IIH6); 0% Pro5, 100% B10-LARGE cell signal;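 active = activation of at least 8% versus controls, or a plate z-score of at least 8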;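 note: Pro5 are CHO cells carrying HIG-tagged alpha-DG that lacks glycosylation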
NR3A LBD binder – binders of NR3A ligand-binding domain, primary screen, biophysical, differential scanning fluorimetry, uHTS; hit rate 2.5% among 340,000; AID 1259313, 2017; Tm shift relative to glycine control, % at 25 µM; NR3A LBD differential scanning fluorimetry, Tm shift; 0% = protein alone, 100% = glycine-bound protein;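 active = melting temperature shift of at least 10% of the positive control shift, at one fixed dose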
procasp3 activ – activators of human procaspase-3 D3A mutant, primary screen, biochemical, absorbance, PC-3 D3A mutant, single concentration; recombinant procaspase-3 D3A, Ac-DEVD-pNA absorbance 405 nm; hit rate 0.11% among 330,000; activation, % at 8.5 µM; Caspase-3 (Homo sapiens), P42574;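 active = activation above the mean of all tested compounds plus 3 SD, cut at about 21% in these data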
Target sequence (P42574 whole entry D9A/D28A/D175A): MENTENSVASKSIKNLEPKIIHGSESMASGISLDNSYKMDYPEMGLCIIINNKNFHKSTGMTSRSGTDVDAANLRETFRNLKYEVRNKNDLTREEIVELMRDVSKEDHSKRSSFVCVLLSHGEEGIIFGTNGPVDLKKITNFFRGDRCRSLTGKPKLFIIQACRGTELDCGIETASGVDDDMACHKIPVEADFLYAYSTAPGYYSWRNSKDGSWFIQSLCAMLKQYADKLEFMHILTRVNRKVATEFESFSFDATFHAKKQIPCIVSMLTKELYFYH
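Assay system: Autoprocessing-dead procaspase-3 D3A mutant enzyme; also added: Ac-DEVD-pNA; doses: one concentration, 8.5 µM nominal, 0.8% DMSO; times: 1 h compound preincubation, 2 h substrate hydrolysis at 25 °C; technique: 405 nm absorbance of p-nitroaniline, reads at 0 and 120 min; measure: % activation between DMSO and enzyme-spiked controls; repeats: single replicate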
MPTP block – mitochondrial permeability transition pore inhibitors, primary screen, biochemical, isolated mouse mitochondria, absorbance; Ca2+ swelling absorbance, 30 min; AID 602449, 2012; hit rate 1.4% among 360,000; inhibition, % at 10 µM;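 active = inhibition of 50% or more, scaled per plate between neutral and stimulator controls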
PC3 dual counter – procaspase-3 activators, counter-screen for dual procaspase-3/7 activator project, biochemical, absorbance, PC-3 D3A mutant, human | shares compounds with procasp7 counter | 290 tested, under 10 active | recombinant PC-3 D3A, Ac-DEVD-pNA absorbance 405 nm; aspartates 9, 28, 175 changed to alanine; 100% = enzyme control | AID 493114, 2011 | activation, % at 8.5 µM;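 active = mean percent activation across triplicates above a set limit taken from the earlier primary procaspase-3 screen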
Procasp7 act – activation of procaspase-7 enzyme – biochemical, absorbance, human, dual procaspase-3/-7 activator project, confirmation; shares compounds with procasp7 counter; recombinant procaspase-7, Ac-DEVD-pNA absorbance 405 nm; D23A/D198A/D206A mutant that cannot self-cleave; activation, % at 8.5 µM; 290 tested, under 10 active; AID 493115, 2011;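 active = mean activation above a set limit carried over from the earlier primary screen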
Numbers stand for hits; . = inactive; / = not tested or not shown.

SMILES | procasp7 counter | aDG glyco up | NR3A LBD binder | procasp3 activ | MPTP block | PC3 dual counter | Procasp7 act
C=CCc1c(O)c(CC)cc2c(C)cc(=O)oc12 | 28 | . | . | 25 | . | . | .
COc1cccc(-c2cc3nc(-c4ccccc4)cc(N4CCC5(CC4)OCCO5)n3n2)c1 | 38 | . | . | 32 | . | . | .
CCCc1nc(SCC(=O)N2CCC(C)CC2)c2c(=O)n(C)c(=O)n(C)c2n1 | . | . | . | . | . | / | /
CCCN(CCC)S(=O)(=O)c1ccc(C(=O)Nc2nnc(-c3cccc(OC)c3)o2)cc1 | . | . | . | . | . | / | /
CCOC(=O)c1cc(-c2ccc3c(c2)OCCO3)nc2c1c(C)nn2CCC#N | 54 | . | . | 25 | . | . | .
Cn1cc([N+](=O)[O-])c(C(=O)Nc2cc(Oc3ccccc3)cc([N+](=O)[O-])c2)n1 | . | . | . | . | . | / | /
Cc1cc(C)cc(NC(=O)CSc2nc3ccccc3nc2N2CCCC2)c1 | 39 | . | . | . | . | . | .
CC1(C)CC(=O)C(CC(=O)c2ccccc2)=C(NN=C(N)N)C1 | / | . | / | / | . | / | /
COc1ccc(NC(=O)c2cc(-c3ccccc3OC)on2)cc1 | . | . | . | . | . | / | /
CC(NCc1ccccc1)c1ccccc1O (stereo unspecified) | 28 | . | . | . | . | . | .
COCc1cc(C)nc2sc(C(=O)Nc3ccccc3Br)c(N)c12 | 36 | . | . | . | . | . | .
COc1ccc2nc(NC(=O)c3sc4nc(C)cc(C)c4c3N)sc2c1 | 71 | . | 28 | . | . | . | .
CCCNC(=O)c1c(N)n(-c2cc(OC)cc(OC)c2)c2nc3ccccc3nc12 | 29 | . | . | 115 | . | . | .
OC[C@@H]1[C@@H](c2ccccc2)C(c2ccc(F)cc2)=NN1c1ccccc1 | 29 | . | . | . | . | . | .
COc1ccc(N(C(=O)c2ccncc2)S(=O)(=O)c2ccc3c4c(cccc24)C(=O)N3C)cc1 | 32 | . | . | . | . | . | .
Cc1cc(C)n2nc(SCC(=O)c3ccccc3)nc2n1 | . | . | . | . | . | / | /
COc1ccc2c(-c3ccc(SC)cc3)c(-c3ccc(S(C)(=O)=O)cc3)sc2c1 | 55 | . | . | 43 | . | . | .
O=[N+]([O-])c1ccccc1N/N=C/c1ccccc1 | . | . | . | . | . | / | /
CN(Cc1ccc(C(F)(F)F)cc1)C(=O)C1CC(=O)N(Cc2ccco2)C1 (stereo unspecified) | . | . | . | . | . | / | /
O=c1[nH]c(N/N=C\c2ccc3c(c2)OCO3)nc2ccccc12 | 28 | . | . | 24 | . | . | .
Cc1cccc(NC(=O)CSc2nc3[nH]ncc3c(=O)n2-c2ccccc2)c1 | . | / | / | . | / | / | /
CCOc1ccc(-n2c(SCC(=O)Nc3ccc(OC)cc3)nc3c(c2=O)SCC3)cc1 | 68 | . | . | . | . | . | .
O=C(CSc1nc2ccccc2[nH]1)c1ccccc1F | . | . | . | . | . | / | /
COc1ccc(S(=O)(=O)N2CCN(C(=O)COc3ccc(C)c(C)c3)CC2)cc1OC | 39 | . | . | . | . | . | .
CCN(CC)c1ccc(/C=N/NC(=O)c2nnn(-c3nonc3N)c2C(C)C)c(O)c1 | 44 | . | 19 | 59 | . | . | .
SMILES | procasp7 counter | aDG glyco up | NR3A LBD binder | procasp3 activ | MPTP block | PC3 dual counter | Procasp7 act
O=c1[nH]c(N/N=C/c2ccccc2)nc2ccccc12 | 38 | . | . | 32 | . | . | .
Cc1cccc(CCNC(=O)CC2C(=O)NCCN2Cc2ccccc2C)n1 (stereo unspecified) | . | . | . | . | . | / | /
CN(Cc1ccc(C(C)(C)C)cc1)C(=O)c1ccc2c(c1)OCO2 | / | . | . | / | . | / | /
Cc1c(CC(=O)N2CCN(C(=O)C3COc4ccccc4O3)CC2)c(=O)oc2cc(O)ccc12 (stereo unspecified) | 30 | . | . | 24 | . | . | .
CCOC(=O)C1=C(C)NC(C)=C(C(=O)OCC)C1/C=C/c1ccccc1OC | 29 | . | . | . | . | . | .
Cc1c(CC(=O)N2CCN(C(=O)C3COc4ccccc4O3)CC2)c(=O)oc2c(C)c(O)ccc12 (stereo unspecified) | 26 | . | . | 27 | . | . | .
CCCCOc1ccc(C(=O)NCC(=O)N2CCN(C/C=C/c3ccccc3)CC2)cc1 | / | . | / | / | . | / | /
OC[C@@H]1[C@@H](c2ccccc2)C(c2ccccc2)=NN1c1ccccc1 | 31 | . | . | . | . | . | .
NS(=O)(=O)c1ccc(NC(=O)/C=C/c2cn(-c3ccccc3)nc2-c2cccc(Cl)c2)cc1 | 72 | . | 31 | 55 | . | . | .
COc1ccccc1NC(=O)c1cnc(Nc2ccccc2OC)c2ccccc12 | 31 | . | . | . | . | . | .
Cc1ccc2nc(NCc3ccccc3)c(C#N)cc2c1 | 52 | . | . | . | . | . | .
COc1ccc2sc(-c3ccc(N(C)C)cc3)c(C#CC(C)(C)O)c2c1 | 70 | . | . | 49 | . | . | .
CN1CCN(CCC(=O)N2c3ccccc3Sc3ccc(C(F)(F)F)cc32)CC1 | . | . | . | . | . | / | /
COc1ccc(-c2c(-c3ccccc3)n(C)c3ccccc23)cc1 | . | . | . | . | . | / | /
CCc1nc(N)nc(N)c1-c1ccc(Cl)c(N=[N+]=[N-])c1 | / | . | . | / | . | / | /
CCOC(=O)c1sc2c(c1C)C(c1cccs1)C1=C(CCCC1=O)N2 (stereo unspecified) | 40 | . | . | 23 | . | . | .
CC(C)(C)OC(=O)N1CCC(CNC(=O)c2cccs2)CC1 | . | . | . | . | . | / | /
CC1CC(C)CN(c2ccc(-n3cnnn3)cc2[N+](=O)[O-])C1 (stereo unspecified) | . | . | . | . | . | / | /
COc1ccc(OC)c(NC(=O)C2(C)CCN2Cc2ccccc2Cl)c1 (stereo unspecified) | / | . | / | / | . | / | /
COc1ccc(CCNC(=O)Cn2cc(C(F)(F)F)cc(Cl)c2=O)cc1 | . | . | . | . | . | / | /
